Laboratory results: ChEMBL document CHEMBL4689842, “EUbOPEN Chemogenomics Library wave 1” (2021)

Tested on: U2OS
Test: Multiplex assay against U2OS
Format: toxicity, cell-based
Settings: human
Summary of the method: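 At seeding, live cells were stained with Hoechst33342, BioTracker Green Microtubule Cytoskeleton Dye, MitoTracker Red and Annexin V Alexa Fluor 680. After compound addition they were imaged on a CQ1 microscope at 37°C and 5% CO2, and CellPathfinder machine-learning gating sorted them into Hoechst high-intensity objects or normal cells, with normal cells further split into healthy, pyknosed or fragmented nuclei and pyknosed cells into mitotic or apoptotic. Tubulin, mitochondrial-mass and membrane-permeability phenotypes are given as per cents of cells with healthy nuclei.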

[1] = 12 h, 1 µM, compound concentration 1 uM, replicate 1
[2] = 12 h, 1 µM, compound concentration 1 uM, replicate 2
[3] = 12 h, 10 µM, compound concentration 10 uM, replicate 1
[4] = 12 h, 10 µM, compound concentration 10 uM, replicate 2
[5] = 24 h, 1 µM, compound concentration 1 uM, replicate 1
[6] = 24 h, 1 µM, compound concentration 1 uM, replicate 2
[7] = 24 h, 10 µM, compound concentration 10 uM, replicate 1
[8] = 24 h, 10 µM, compound concentration 10 uM, replicate 2
[9] = 48 h, 1 µM, compound concentration 1 uM, replicate 1
[10] = 48 h, 1 µM, compound concentration 1 uM, replicate 2
[11] = 48 h, 10 µM, compound concentration 10 uM, replicate 1
[12] = 48 h, 10 µM, compound concentration 10 uM, replicate 2

Cc1cc(C)cc(-c2cnc3cc(Cl)c(-c4cccc(O)c4)cc3c2OCCCN)c1
Population Apoptotic (%) [1]: 36%
Population Fragmented Nuclei (%) [1]: 11%
Population Healthy Nuclei (%) [1]: 75%
Population Hoechst High Intensity Objects (%) [1]: 6%
Population Membrane Permeable-Phenotype (%) [1]: 5%
Population Mitochondria Different-Phenotype (%) [1]: 76%
Population Mitotic Cells (%) [1]: 64%
Population Normal (%) [1]: 93%
Population Pyknosed Nuclei (%) [1]: 12%
Population Tubulin-Different-Phenotype (%) [1]: 88%
Total Cell Count [1]: 132
Population Apoptotic (%) [2]: 44%
Population Healthy Nuclei (%) [2]: 72%
Population Hoechst High Intensity Objects (%) [2]: 10%
Population Membrane Permeable-Phenotype (%) [2]: 2%
Population Mitochondria Different-Phenotype (%) [2]: 82%
Population Mitotic Cells (%) [2]: 55%
Population Normal (%) [2]: 90%
Population Pyknosed Nuclei (%) [2]: 16%
Population Tubulin-Different-Phenotype (%) [2]: 56%
Total Cell Count [2]: 68
Population Apoptotic (%) [3]: 90%
Population Fragmented Nuclei (%) [3]: 33%
Population Healthy Nuclei (%) [3]: 1%
Population Hoechst High Intensity Objects (%) [3]: 14%
Population Membrane Permeable-Phenotype (%) [3]: 50%
Population Mitochondria Different-Phenotype (%) [3]: 50%
Population Mitotic Cells (%) [3]: 9%
Population Normal (%) [3]: 85%
Population Pyknosed Nuclei (%) [3]: 64%
Population Tubulin-Different-Phenotype (%) [3]: 50%
Total Cell Count [3]: 207
Population Apoptotic (%) [4]: 70%
Population Fragmented Nuclei (%) [4]: 16%
Population Healthy Nuclei (%) [4]: 32%
Population Hoechst High Intensity Objects (%) [4]: 8%
Population Membrane Permeable-Phenotype (%) [4]: 90%
Population Mitochondria Different-Phenotype (%) [4]: 95%
Population Mitotic Cells (%) [4]: 29%
Population Normal (%) [4]: 91%
Population Pyknosed Nuclei (%) [4]: 50%
Population Tubulin-Different-Phenotype (%) [4]: 100%
Total Cell Count [4]: 60
Population Apoptotic (%) [5]: 35%
Population Fragmented Nuclei (%) [5]: 7%
Population Healthy Nuclei (%) [5]: 77%
Population Hoechst High Intensity Objects (%) [5]: 5%
Population Membrane Permeable-Phenotype (%) [5]: 6%
Population Mitochondria Different-Phenotype (%) [5]: 75%
Population Mitotic Cells (%) [5]: 64%
Population Normal (%) [5]: 94%
Population Pyknosed Nuclei (%) [5]: 14%
Population Tubulin-Different-Phenotype (%) [5]: 68%
Total Cell Count [5]: 131
Population Apoptotic (%) [6]: 62%
Population Fragmented Nuclei (%) [6]: 11%
Population Healthy Nuclei (%) [6]: 75%
Population Hoechst High Intensity Objects (%) [6]: 3%
Population Membrane Permeable-Phenotype (%) [6]: 2%
Population Mitochondria Different-Phenotype (%) [6]: 78%
Population Mitotic Cells (%) [6]: 37%
Population Normal (%) [6]: 96%
Population Pyknosed Nuclei (%) [6]: 13%
Population Tubulin-Different-Phenotype (%) [6]: 28%
Total Cell Count [6]: 66
Population Apoptotic (%) [7]: 86%
Population Fragmented Nuclei (%) [7]: 33%
Population Healthy Nuclei (%) [7]: 2%
Population Hoechst High Intensity Objects (%) [7]: 15%
Population Membrane Permeable-Phenotype (%) [7]: 66%
Population Mitochondria Different-Phenotype (%) [7]: 66%
Population Mitotic Cells (%) [7]: 13%
Population Normal (%) [7]: 84%
Population Pyknosed Nuclei (%) [7]: 63%
Population Tubulin-Different-Phenotype (%) [7]: 66%
Total Cell Count [7]: 200
Population Apoptotic (%) [8]: 93%
Population Fragmented Nuclei (%) [8]: 24%
Population Healthy Nuclei (%) [8]: 3%
Population Hoechst High Intensity Objects (%) [8]: 7%
Population Membrane Permeable-Phenotype (%) [8]: 50%
Population Mitochondria Different-Phenotype (%) [8]: 50%
Population Mitotic Cells (%) [8]: 6%
Population Normal (%) [8]: 92%
Population Pyknosed Nuclei (%) [8]: 72%
Population Tubulin-Different-Phenotype (%) [8]: 50%
Total Cell Count [8]: 63
Population Apoptotic (%) [9]: 48%
Population Fragmented Nuclei (%) [9]: 8%
Population Healthy Nuclei (%) [9]: 75%
Population Hoechst High Intensity Objects (%) [9]: 1%
Population Membrane Permeable-Phenotype (%) [9]: 3%
Population Mitochondria Different-Phenotype (%) [9]: 47%
Population Mitotic Cells (%) [9]: 51%
Population Normal (%) [9]: 98%
Population Pyknosed Nuclei (%) [9]: 15%
Population Tubulin-Different-Phenotype (%) [9]: 32%
Total Cell Count [9]: 127
Population Apoptotic (%) [10]: 54%
Population Fragmented Nuclei (%) [10]: 11%
Population Healthy Nuclei (%) [10]: 73%
Population Hoechst High Intensity Objects (%) [10]: 5%
Population Membrane Permeable-Phenotype (%) [10]: 5%
Population Mitochondria Different-Phenotype (%) [10]: 41%
Population Mitotic Cells (%) [10]: 45%
Population Normal (%) [10]: 95%
Population Pyknosed Nuclei (%) [10]: 14%
Population Tubulin-Different-Phenotype (%) [10]: 16%
Total Cell Count [10]: 73
Population Apoptotic (%) [11]: 83%
Population Fragmented Nuclei (%) [11]: 30%
Population Healthy Nuclei (%) [11]: 3%
Population Hoechst High Intensity Objects (%) [11]: 20%
Population Membrane Permeable-Phenotype (%) [11]: 75%
Population Mitochondria Different-Phenotype (%) [11]: 75%
Population Mitotic Cells (%) [11]: 16%
Population Normal (%) [11]: 79%
Population Pyknosed Nuclei (%) [11]: 65%
Population Tubulin-Different-Phenotype (%) [11]: 75%
Total Cell Count [11]: 270
Population Apoptotic (%) [12]: 96%
Population Fragmented Nuclei (%) [12]: 33%
Population Healthy Nuclei (%) [12]: 12%
Population Hoechst High Intensity Objects (%) [12]: 17%
Population Membrane Permeable-Phenotype (%) [12]: 100%
Population Mitochondria Different-Phenotype (%) [12]: 100%
Population Mitotic Cells (%) [12]: 3%
Population Normal (%) [12]: 82%
Population Pyknosed Nuclei (%) [12]: 54%
Population Tubulin-Different-Phenotype (%) [12]: 100%
Total Cell Count [12]: 80
